Reference: ChEMBL document CHEMBL2163200, “Synthesis, biological evaluation, and structure-activity relationships of novel substituted N-phenyl ureidobenzenesulfonate derivatives blocking cell cycle progression in S-phase and inducing DNA double-strand breaks” (J Med Chem, 2012)
Calls of active or inactive are those of the source. The calls are words filed in the database; no cut-off is given here.

Tests used:
Jurkat [1] = assay: Cell cycle arrest in human Jurkat E6-1 cells assessed as accumulation at S phase at 23 uM after 24 hrs by FACS flow cytometry; assay type: functional
Outline: (§1)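 Jurkat E6 cells grown in RPMI 1640 with 10% FBS at 37 °C, 5% CO2. Compounds were serially diluted in medium starting 50% above the M21 IC50. 4.0 × 10^5 cells were exposed for 24 h, then washed and spiked with chicken red blood cells as internal standard. Cells were fixed in ice-cold ethanol, stained with 1 μg/mL DAPI on ice for 1 h, and phase distribution was read by flow cytometry. The control was 0.5% DMSO.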

Jurkat [2] = assay: Cell cycle arrest in human Jurkat E6-1 cells assessed as accumulation at G2/M phase at 23 uM after 24 hrs by FACS flow cytometry; assay type: functional; outline: as §1
HT-29 = assay: Cytotoxicity against human HT-29 cells after 48 hrs by SRB assay; assay type: functional, cell-based; settings: HT-29, 48 h
Outline: (§2)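 NCI sulforhodamine B protocol. Cells were grown in high-glucose DMEM with 5% FBS and seeded per well at 4 × 10^3 (HT-29), 3.5 × 10^3 (M21) or 3 × 10^3 (MCF-7), then allowed 24 h to attach. Serial dilutions from 200 μM to 780 nM final were applied in DMSO <0.5% for 48 h. Cells were fixed with cold TCA (10% final) and stained with SRB, with absorbance read at 530–568 nm. Growth inhibition was computed against day-0 plates, giving the 50% inhibitory concentration. At least two experiments in triplicate, CV <10%.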

M21 [3] = assay: Cytotoxicity against human M21 cells after 48 hrs by SRB assay; assay type: functional, cell-based; settings: M21, 48 h; outline: as §2
MCF7 = assay: Cytotoxicity against human MCF7 cells after 48 hrs by SRB assay; assay type: functional, cell-based; settings: MCF7, 48 h; outline: as §2
Jurkat [4] = assay: Cell cycle arrest in human Jurkat E6-1 cells assessed as accumulation at G0/G1 phase at 23 uM after 24 hrs by FACS flow cytometry; assay type: functional
Outline: (§3)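 Jurkat E6 cells cultured in RPMI 1640 with 10% FBS at 37 °C, 5% CO2. Compounds serially diluted in medium, starting 50% above the M21 IC50. 4.0 × 10^5 cells were exposed for 24 h. Cells were washed with PBS, chicken red blood cells added as internal standard, and fixed in ice-cold EtOH. After 1 h on ice in PBS with 1 μg/mL DAPI, phase distribution was read by flow cytometry. DMSO-treated cells served as control.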

Jurkat [5] = assay: Cell cycle arrest in human Jurkat E6-1 cells assessed as accumulation at G0/G1 phase at 176 uM after 24 hrs by FACS flow cytometry; assay type: functional; outline: as §3
Jurkat [6] = assay: Cell cycle arrest in human Jurkat E6-1 cells assessed as accumulation at S phase at 176 uM after 24 hrs by FACS flow cytometry; assay type: functional; outline: as §1
Jurkat [7] = assay: Cell cycle arrest in human Jurkat E6-1 cells assessed as accumulation at G2/M phase at 176 uM after 24 hrs by FACS flow cytometry; assay type: functional; outline: as §1
Jurkat [8] = assay: Cell cycle arrest in human Jurkat E6-1 cells assessed as accumulation at G0/G1 phase at 2.2 uM after 24 hrs by FACS flow cytometry; assay type: functional; outline: as §3
Jurkat [9] = assay: Cell cycle arrest in human Jurkat E6-1 cells assessed as accumulation at S phase at 2.2 uM after 24 hrs by FACS flow cytometry; assay type: functional; outline: as §1
Jurkat [10] = assay: Cell cycle arrest in human Jurkat E6-1 cells assessed as accumulation at G2/M phase at 2.2 uM after 24 hrs by FACS flow cytometry; assay type: functional; outline: as §1
M21 [11] = assay: Induction of DNA damage response in human M21 cells assessed as phosphorylation of H2AX into gammaH2AX at IC50 after 24 hrs by DAPI staining-based immunofluorescence assay; assay type: functional, cell-based
Outline: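 M21 cells (1 × 10^5) on fibronectin-coated coverslips, grown 24 h, then exposed to agent for 24 h at 37 °C; 0.5% DMSO control. Fixed with 3.7% formaldehyde and permeabilized with 0.1% saponin/3% BSA. Probed with mouse anti-H2AX pS139 antibody for 2 h at room temperature. Nuclei counterstained with DAPI; nuclear γH2AX foci viewed by epifluorescence microscopy.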

HT-1080 [12] = assay: Antitumor activity against human HT1080 cells xenografted in chicken chorioallantoic membrane assessed as inhibition of tumor growth at 30 ug per egg, iv administered on day 11 measured on day 17 by CAM assay; assay type: functional
Outline: (§4)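 HT-1080 fibrosarcoma cells (3.5 × 105/egg) were applied onto freshly exposed CAM of fertilized chicken eggs. On day 11, drug from a DMSO stock was diluted in Cremophor EL/99% ethanol/PBS (1/1/14 v/v) and 100 μL was injected into a vein under the CAM. Groups of 10–12 eggs were kept to day 17, embryos were euthanized at 4 °C for ≥4 h, and tumor wet weight was recorded.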

[13] = Toxicity in fertilized chicken embryo assessed as mortality rate at 30 ug per egg, iv administered on day 11 measured on day 17 by CAM assay; assay type: organism-based, Gallus gallus; settings: in vivo, read-out: Activity
Outline: (§5)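 Fertilized chicken eggs grafted on the CAM with HT-1080 cells (3.5 × 105/egg) received a 100 μL intravenous injection under the CAM on day 11. The drug was diluted in Cremophor EL/99% ethanol/PBS (1/1/14 v/v). Groups held 10–12 eggs and were incubated until day 17, when dead embryos and signs of toxicity were counted per group.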

Jurkat [14] = assay: Cell cycle arrest in human Jurkat E6-1 cells assessed as accumulation at S phase at 19 uM after 24 hrs by FACS flow cytometry; assay type: functional; outline: as §1
Jurkat [15] = assay: Cell cycle arrest in human Jurkat E6-1 cells assessed as accumulation at G2/M phase at 19 uM after 24 hrs by FACS flow cytometry; assay type: functional; outline: as §1
Jurkat [16] = assay: Cell cycle arrest in human Jurkat E6-1 cells assessed as accumulation at G0/G1 phase at 19 uM after 24 hrs by FACS flow cytometry; assay type: functional; outline: as §3
Jurkat [17] = assay: Cell cycle arrest in human Jurkat E6-1 cells assessed as accumulation at G0/G1 phase at 43 uM after 24 hrs by FACS flow cytometry; assay type: functional; outline: as §3
Jurkat [18] = assay: Cell cycle arrest in human Jurkat E6-1 cells assessed as accumulation at S phase at 43 uM after 24 hrs by FACS flow cytometry; assay type: functional
Outline: (§6)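 Jurkat E6 T-lymphoblasts in RPMI 1640 with 10% FBS, 37 °C, 5% CO2. […] Chicken red blood cells were added as internal standard. Cells were fixed in ice-cold EtOH and stained with 1 μg/mL DAPI on ice for 1 h before flow cytometry of phase distribution. Vehicle control was 0.5% DMSO.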

Jurkat [19] = assay: Cell cycle arrest in human Jurkat E6-1 cells assessed as accumulation at G2/M phase at 43 uM after 24 hrs by FACS flow cytometry; assay type: functional; outline: as §1
Jurkat [20] = assay: Cell cycle arrest in human Jurkat E6-1 cells assessed as accumulation at S phase at 200 uM after 24 hrs by FACS flow cytometry; assay type: functional; outline: as §1
Jurkat [21] = assay: Cell cycle arrest in human Jurkat E6-1 cells assessed as accumulation at G2/M phase at 200 uM after 24 hrs by FACS flow cytometry; assay type: functional; outline: as §1
Jurkat [22] = assay: Cell cycle arrest in human Jurkat E6-1 cells assessed as accumulation at G0/G1 phase at 200 uM after 24 hrs by FACS flow cytometry; assay type: functional; outline: as §3
HT-1080 [23] = assay: Antitumor activity against human HT1080 cells xenografted in chicken chorioallantoic membrane assessed as inhibition of tumor growth at 1 ug per egg, iv administered on day 11 measured on day 17 by CAM assay; assay type: functional; outline: as §4
[24] = Toxicity in fertilized chicken embryo assessed as mortality rate at 1 ug per egg, iv administered on day 11 measured on day 17 by CAM assay; assay type: organism-based, Gallus gallus; settings: in vivo, read-out: Activity; outline: as §5
Jurkat [25] = assay: Cell cycle arrest in human Jurkat E6-1 cells assessed as accumulation at G0/G1 phase at 74 uM after 24 hrs by FACS flow cytometry; assay type: functional; outline: as §3
Jurkat [26] = assay: Cell cycle arrest in human Jurkat E6-1 cells assessed as accumulation at S phase at 74 uM after 24 hrs by FACS flow cytometry; assay type: functional; outline: as §6
Jurkat [27] = assay: Cell cycle arrest in human Jurkat E6-1 cells assessed as accumulation at G2/M phase at 74 uM after 24 hrs by FACS flow cytometry; assay type: functional; outline: as §1

SMILES: CN(C)c1ccc(OS(=O)(=O)c2ccc(NC(=O)NCCCl)cc2)cc1
- Activity (Jurkat [1]): 40%
- Activity (Jurkat [2]): 9%
- IC50 (HT-29): 39 µM
- IC50 (M21 [3]): 43 µM
- IC50 (MCF7): 58 µM
- Activity (Jurkat [4]): 51%

SMILES: CCNC(=O)Nc1ccc(S(=O)(=O)Nc2ccccc2C)cc1
- Activity (Jurkat [5]): 31%
- Activity (Jurkat [6]): 55%
- Activity (Jurkat [7]): 14%
- IC50 (HT-29): > 200 µM
- IC50 (M21 [3]): > 200 µM
- IC50 (MCF7): > 200 µM

SMILES: CCNC(=O)Nc1ccc(S(=O)(=O)Oc2ccccc2CC)cc1
- Activity (Jurkat [8]): 11%
- Activity (Jurkat [9]): 75%
- Activity (Jurkat [10]): 14%
- Activity (M21 [11]): Active
- TGI (HT-1080 [12]): 45%
- mortality at 6 days [13]: 9%
- IC50 (HT-29): 12 µM
- IC50 (M21 [3]): 2.5 µM
- IC50 (MCF7): 3.4 µM

SMILES: Cc1ccc(OS(=O)(=O)c2ccc(NC(=O)NCCCl)cc2)cc1
- Activity (Jurkat [14]): 57%
- Activity (Jurkat [15]): 11%
- IC50 (HT-29): 30 µM
- IC50 (M21 [3]): 21 µM
- IC50 (MCF7): 33 µM
- Activity (Jurkat [16]): 32%

SMILES: CCNC(=O)Nc1cccc(S(=O)(=O)Nc2ccccc2CC)c1
- Activity (Jurkat [17]): 40%
- Activity (Jurkat [18]): 41%
- Activity (Jurkat [19]): 19%
- IC50 (HT-29): 15 µM
- IC50 (M21 [3]): > 100 µM
- IC50 (MCF7): 48 µM

SMILES: Cc1ccccc1NS(=O)(=O)c1ccc(NC(=O)NCCCCl)cc1
- Activity (Jurkat [20]): 38%
- Activity (Jurkat [21]): 15%
- IC50 (HT-29): 64 µM
- IC50 (M21 [3]): > 200 µM
- IC50 (MCF7): > 200 µM
- Activity (Jurkat [22]): 47%

SMILES: COc1ccc(/C=C\c2cc(OC)c(OC)c(OC)c2)cc1O [COMBRETASTATIN A4]
- TGI (HT-1080 [23]): 49%
- mortality at 6 days [24]: 21%

SMILES: CCNC(=O)Nc1cccc(S(=O)(=O)Nc2ccccc2C)c1
- Activity (Jurkat [25]): 46%
- Activity (Jurkat [26]): 34%
- Activity (Jurkat [27]): 20%
- IC50 (HT-29): 102 µM
- IC50 (M21 [3]): 131 µM
- IC50 (MCF7): 108 µM

SMILES: CCc1ccccc1OS(=O)(=O)c1cccc(NC(=O)NCCCCl)c1
- Activity (Jurkat [14]): 38%
- Activity (Jurkat [15]): 17%
- IC50 (M21 [3]): 24 µM
- Activity (Jurkat [16]): 45%
